Laboratory results published in ChEMBL document CHEMBL2146441, “2,6-Disubstituted imidazo[2,1-b][1,3,4]thiadiazoles: search for anticancer agents” (2012).

Columns and labels:
Format in all cases: functional
BT-549 [1] = test: Cytotoxicity against human BT549 cells assessed as cell growth at 10^-4 M after 48 hrs by SRB assay; settings: BT-549, 48 h, read-out: Activity
Summary of the method: (§1)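 NCI-60 screen: lines kept in RPMI 1640 with 5% FBS, seeded at 5000–40,000 cells/well by doubling time, preincubated 24 h at 37 °C in 5% CO2. Time-zero plates TCA-fixed at drug addition. DMSO stocks diluted in medium, 48 h exposure. Fixation in cold TCA (final 10% adherent, 16% suspension), 0.4% SRB stain, solubilised in 10 mM Tris base, A515. Percent growth computed against control and time-zero.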

HOP-92 = test: Cytotoxicity against human HOP92 cells assessed as cell growth at 10^-8 M after 48 hrs by SRB assay; settings: HOP-92, 48 h, read-out: Activity
Summary of the method: (§2)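 NCI-60 five-dose screen. Cells were grown in RPMI 1640 with 5% FBS and seeded at 5000–40,000 cells/well according to doubling time. They were pre-incubated 24 h at 37 °C in 5% CO₂, and time-zero (Tz) plates were TCA-fixed at drug addition. Five 10-fold dilutions of DMSO stock were applied for 48 h. Read-out was SRB staining, 515 nm absorbance, with percent growth calculated versus Tz and untreated control.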

SK-OV-3 [2] = test: Cytotoxicity against human SKOV3 cells assessed as cell growth at 10^-4 M after 48 hrs by SRB assay; settings: SK-OV-3, 48 h, read-out: Activity
[3] = Cytotoxicity against human Hs 578T cells assessed as cell growth at 10^-5 M after 48 hrs by SRB assay; settings: read-out: Activity; summary of the method: as §2
PC-3 [4] = test: Cytotoxicity against human PC3 cells assessed as cell growth at 10^-7 M after 48 hrs by SRB assay; settings: PC-3, 48 h, read-out: Activity
LOX IMVI = test: Cytotoxicity against human LOXIMVI cells assessed as cell growth at 10^-4 M after 48 hrs by SRB assay; settings: read-out: Activity
HT-29 = test: Cytotoxicity against human HT-29 cells assessed as cell growth at 10^-4 M after 48 hrs by SRB assay; settings: HT-29, 48 h, read-out: Activity; summary of the method: as §2
UO-31 [5] = test: Cytotoxicity against human UO31 cells assessed as cell growth at 10^-7 M after 48 hrs by SRB assay; settings: UO-31, 48 h, read-out: Activity
UO-31 [6] = test: Cytotoxicity against human UO31 cells assessed as cell growth at 10^-8 M after 48 hrs by SRB assay; settings: UO-31, 48 h, read-out: Activity
ACHN = test: Growth inhibition of human ACHN cells after 48 hrs by SRB assay; settings: for CC50: read-out: LC50 (the source's name)
Summary of the method: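 Same 48 h NCI-60 five-dose SRB protocol. Adherent lines were fixed with cold TCA at 10% final; suspension lines such as CCRF-CEM were fixed with 16% final TCA. Stain was 0.4% SRB in 1% acetic acid for 10 min, solubilized in 10 mM Tris base and read at 515 nm. GI50 came from log concentration–growth curves, solving [(Ti−Tz)/(C−Tz)]×100 = 50.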

BT-549 [7] = test: Cytotoxicity against human BT549 cells assessed as cell growth at 10^-6 M after 48 hrs by SRB assay; settings: BT-549, 48 h, read-out: Activity; summary of the method: as §1
OVCAR-4 [8] = test: Cytotoxicity against human OVCAR4 cells assessed as cell growth at 10^-8 M after 48 hrs by SRB assay; settings: OVCAR-4, 48 h, read-out: Activity
MOLT-4 [9] = test: Growth inhibition of human MOLT4 cells after 48 hrs by SRB assay; settings: MOLT-4, 48 h
Summary of the method: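 Leukemia suspension lines grown in RPMI 1640 with 5% FBS, seeded at 5000–40,000 cells/well, and preincubated 24 h at 37 °C, 5% CO2. Compound, stocked in DMSO, given either once at 10^-5 M or at five 10-fold dilutions for 48 h. Settled cells fixed with 80% TCA (final 16%), stained with SRB, and read at 515 nm. GI50 calculated against time-zero and control growth.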

SNB-19 = test: Cytotoxicity against human SNB19 cells assessed as cell growth at 10^-4 M after 48 hrs by SRB assay; settings: SNB-19, 48 h, read-out: Activity
IGROV-1 = test: Growth inhibition of human IGROV1 cells after 48 hrs by SRB assay; settings: IGROV-1, 48 h; for CC50: read-out: LC50 (the source's name)
Summary of the method: (§3)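 Adherent NCI-60 lines grown in RPMI 1640 with 5% FBS, seeded at 5000–40,000 cells/well, and preincubated 24 h at 37 °C, 5% CO2. Compound, stocked in DMSO, given either once at 10^-5 M or at five 10-fold dilutions for 48 h. Cells fixed with cold TCA (final 10%), stained with 0.4% SRB, and read at 515 nm. GI50 taken as 50% reduction in net protein increase versus time-zero and control plates.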

CCRF-CEM = test: Cytotoxicity against human CCRF-CEM cells assessed as cell growth at 10^-8 M after 48 hrs by SRB assay; settings: read-out: Activity; summary of the method: as §1
NCI-H522 = test: Growth inhibition of human NCI-H522 cells after 48 hrs by SRB assay; settings: NCI-H522, 48 h; for CC50: read-out: LC50 (the source's name); summary of the method: as §3
MCF7 = test: Cytotoxicity against human MCF7 cells assessed as cell growth at 10^-6 M after 48 hrs by SRB assay; settings: MCF7, 48 h, read-out: Activity
MOLT-4 [10] = test: Cytotoxicity against human MOLT4 cells assessed as cell growth at 10^-8 M after 48 hrs by SRB assay; settings: MOLT-4, 48 h, read-out: Activity
SK-OV-3 [11] = test: Growth inhibition of human SKOV3 cells after 48 hrs by SRB assay; settings: SK-OV-3, 48 h; for CC50: read-out: LC50 (the source's name); summary of the method: as §3
MDA-MB-435 = test: Growth inhibition of human MDA-MB-435 cells after 48 hrs by SRB assay; settings: MDA-MB-435, 48 h; summary of the method: as §3
UO-31 [12] = test: Cytotoxicity against human UO31 cells assessed as cell growth at 10^-6 M after 48 hrs by SRB assay; settings: UO-31, 48 h, read-out: Activity
SN12C = test: Cytotoxicity against human SN12C cells assessed as cell growth at 10^-5 M after 48 hrs by SRB assay; settings: read-out: Activity
PC-3 [13] = test: Growth inhibition of human PC3 cells after 48 hrs by SRB assay; settings: PC-3, 48 h; for CC50: read-out: LC50 (the source's name); summary of the method: as §3
OVCAR-4 [14] = test: Growth inhibition of human OVCAR4 cells after 48 hrs by SRB assay; settings: OVCAR-4, 48 h; summary of the method: as §3
A549 = test: Cytotoxicity against human A549 cells assessed as cell growth at 10^-7 M after 48 hrs by SRB assay; settings: A549, 48 h, read-out: Activity; summary of the method: as §1
SR = test: Growth inhibition of human SR cells after 48 hrs by SRB assay

## COc1ccc(-c2nn3cc(-c4cccc(N)c4)nc3s2)cc1
BT-549 [1]
  growth at 100 µM: -25%
HOP-92
  growth at 0.01 µM: 71%
SK-OV-3 [2]
  growth at 100 µM: -68%
[3]
  growth at 10 µM: 6%
PC-3 [4]
  growth at 0.1 µM: 81%
LOX IMVI
  growth at 100 µM: -29%
HT-29
  growth at 100 µM: -48%
UO-31 [5]
  growth at 0.1 µM: 81%
UO-31 [6]
  growth at 0.01 µM: 86%
ACHN
  GI50: 4.5 µM
  TGI: 21.8 µM
  CC50: 91.3 µM
BT-549 [7]
  growth at 1 µM: 87%
OVCAR-4 [8]
  growth at 0.01 µM: 92%
MOLT-4 [9]
  GI50: 3 µM
  LC50: > 100 µM
  TGI: > 100 µM
SNB-19
  growth at 100 µM: 7%
IGROV-1
  GI50: 2.65 µM
  TGI: 34.4 µM
  CC50: > 100 µM
CCRF-CEM
  growth at 0.01 µM: 96%
NCI-H522
  GI50: 1.63 µM
  TGI: 14 µM
  CC50: 51.1 µM
MCF7
  growth at 1 µM: 65%
MOLT-4 [10]
  growth at 0.01 µM: 103%
SK-OV-3 [11]
  GI50: 2.72 µM
  TGI: 10.8 µM
  CC50: 54.9 µM
MDA-MB-435
  GI50: 2.58 µM
  LC50: 89.6 µM
  TGI: 14.8 µM
UO-31 [12]
  growth at 1 µM: 60%
SN12C
  growth at 10 µM: 36%
PC-3 [13]
  GI50: 1.2 µM
  TGI: 20.8 µM
  CC50: > 100 µM
OVCAR-4 [14]
  GI50: 1.54 µM
  TGI: 15.1 µM
OVCAR-4 [14]; read-out: LC50 (the source's name)
  CC50: > 100 µM
A549
  growth at 0.1 µM: 106%
SR
  GI50: 3.27 µM
  LC50: > 100 µM
  TGI: > 100 µM

## COc1ccc(-c2nn3cc(-c4ccc(O)cc4O)nc3s2)cc1
BT-549 [1]
  growth at 100 µM: -15%
HOP-92
  growth at 0.01 µM: 73%
SK-OV-3 [2]
  growth at 100 µM: -50%
[3]
  growth at 10 µM: -2%
PC-3 [4]
  growth at 0.1 µM: 91%
LOX IMVI
  growth at 100 µM: -4%
HT-29
  growth at 100 µM: -20%
UO-31 [5]
  growth at 0.1 µM: 83%
UO-31 [6]
  growth at 0.01 µM: 84%
ACHN
  GI50: 3.52 µM
  TGI: > 100 µM
  CC50: > 100 µM
BT-549 [7]
  growth at 1 µM: 73%
OVCAR-4 [8]
  growth at 0.01 µM: 95%
MOLT-4 [9]
  GI50: 3.04 µM
  LC50: > 100 µM
  TGI: 29.8 µM
SNB-19
  growth at 100 µM: 1%
IGROV-1
  GI50: 2.23 µM
  TGI: 37.4 µM
  CC50: > 100 µM
CCRF-CEM
  growth at 0.01 µM: 98%
NCI-H522
  GI50: 1.88 µM
  TGI: 11.2 µM
  CC50: > 100 µM
MCF7
  growth at 1 µM: 70%
MOLT-4 [10]
  growth at 0.01 µM: 100%
SK-OV-3 [11]
  GI50: 1.7 µM
  TGI: 3.62 µM
  CC50: 7.72 µM
MDA-MB-435
  GI50: 2.61 µM
  LC50: > 100 µM
  TGI: 18.6 µM
UO-31 [12]
  growth at 1 µM: 68%
SN12C
  growth at 10 µM: 7%
PC-3 [13]
  GI50: 1.95 µM
  TGI: > 100 µM
  CC50: > 100 µM
OVCAR-4 [14]
  GI50: 1.38 µM
  TGI: 3.39 µM
A549
  growth at 0.1 µM: 99%
SR
  GI50: 2.17 µM
  LC50: > 100 µM
  TGI: 14 µM
